Results published in ChEMBL document CHEMBL3600378 (J Med Chem, 2015).

Experiments:
[1] = target: Beta-1 adrenergic receptor (Homo sapiens, UniProt P08588); experiment: Agonist activity at human beta1-adrenergic receptor expressed in CHO cells assessed as increase of cAMP level after 30 mins; type: functional, cell-based
In short: (§1)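 Stably transfected CHO cells expressing human β1, β2 or β3 or marmoset β3 receptor were grown in Ham's F-12 with 10% FBS and geneticin, seeded at 2×10⁴ cells/well and grown about 20 h. Cells spent 15 min serum-free, then 30 min with compound in medium containing HEPES and isobutylmethylxanthine. Lysate cAMP was measured by kit. […] EC50 is the half-maximal concentration for each compound.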

[2] = target: T1, Alpha-1A adrenergic receptor (Homo sapiens) (UniProt P35348); experiment: Intrinsic activity at human alpha1A-adrenergic receptor expressed in HEK293 cells assessed as calcium flux by fluorescence assay relative to norepinephrine; type: functional, cell-based
T1 sequence (whole entry): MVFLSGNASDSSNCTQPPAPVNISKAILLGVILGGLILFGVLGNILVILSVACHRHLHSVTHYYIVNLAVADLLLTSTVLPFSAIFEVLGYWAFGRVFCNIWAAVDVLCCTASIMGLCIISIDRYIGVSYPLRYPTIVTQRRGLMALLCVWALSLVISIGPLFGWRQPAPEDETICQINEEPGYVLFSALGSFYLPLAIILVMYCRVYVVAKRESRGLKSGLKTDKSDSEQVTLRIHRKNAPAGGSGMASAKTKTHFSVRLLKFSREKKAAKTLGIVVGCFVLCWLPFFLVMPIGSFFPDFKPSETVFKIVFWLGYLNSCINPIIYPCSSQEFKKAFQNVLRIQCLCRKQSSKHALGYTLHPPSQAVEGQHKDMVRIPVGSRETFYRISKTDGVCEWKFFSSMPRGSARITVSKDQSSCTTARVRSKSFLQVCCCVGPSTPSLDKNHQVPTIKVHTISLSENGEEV

[3] = target: Beta-2 adrenergic receptor (Homo sapiens, UniProt P07550); experiment: Intrinsic activity at human beta2-adrenergic receptor expressed in CHO cells assessed as increase of cAMP level after 30 mins relative to isoproterenol; type: functional, cell-based; in short: as §1
Rattus norvegicus [4] = experiment: Cardiotoxicity in anesthetized Sprague-Dawley rat assessed as decrease in heart rate at 3 mg/kg, iv measured for 30 mins relative to control; type: toxicity, organism-based; set-up: scale not given: the % may be the effect or the level left; conditions: in vivo, 0.5 h
In short: (§2)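 Male Sprague-Dawley rats (200-300 g) were anesthetized with sodium pentobarbital (50 mg/kg i.p. plus 25 mg/kg s.c.). The compound was injected via the cannulated left femoral vein once BP and HR were stable, and HR and MBP were recorded for 30 min. Results are the maximum % increase or decrease from baseline, as mean ± SEM. Where given, silodosin (0.01 mg/kg iv) preceded the compound.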

[5] = target: T2, Alpha-1A adrenergic receptor (Homo sapiens, UniProt P35348); experiment: Agonist activity at human alpha1A-adrenergic receptor expressed in HEK293 cells assessed as calcium flux by fluorescence assay; type: functional, cell-based
T2 sequence (P35348 whole entry): T1 sequence (whole entry)

[6] = target: T3, Alpha-2A adrenergic receptor (Homo sapiens, UniProt P08913); experiment: Agonist activity at human alpha2A-adrenergic receptor
T3 sequence (P08913 whole entry): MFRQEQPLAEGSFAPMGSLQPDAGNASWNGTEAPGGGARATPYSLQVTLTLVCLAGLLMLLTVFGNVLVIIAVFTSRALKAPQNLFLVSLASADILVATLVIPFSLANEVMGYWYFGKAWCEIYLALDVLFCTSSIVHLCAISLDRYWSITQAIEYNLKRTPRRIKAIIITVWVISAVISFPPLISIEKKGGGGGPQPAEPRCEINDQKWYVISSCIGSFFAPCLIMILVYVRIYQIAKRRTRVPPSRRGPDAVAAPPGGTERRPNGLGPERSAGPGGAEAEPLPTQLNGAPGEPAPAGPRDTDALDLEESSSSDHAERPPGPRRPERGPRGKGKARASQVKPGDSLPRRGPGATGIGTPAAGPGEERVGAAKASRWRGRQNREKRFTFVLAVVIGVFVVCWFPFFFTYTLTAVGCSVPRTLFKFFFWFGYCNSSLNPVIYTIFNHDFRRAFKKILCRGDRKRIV

Rattus norvegicus [7] = experiment: Cardiotoxicity in anesthetized Sprague-Dawley rat assessed as increase in heart rate at 3 mg/kg, iv measured for 30 mins relative to control; type: toxicity, organism-based; conditions: in vivo, 0.5 h; in short: as §2
Homo sapiens [8] = species: Homo sapiens; experiment: Selectivity ratio of EC50 for human beta1-adrenergic receptor to EC50 for human beta3-adrenergic receptor
Homo sapiens [9] = species: Homo sapiens; experiment: Selectivity ratio of EC50 for human alpha1A-adrenergic receptor to EC50 for human beta3-adrenergic receptor
Homo sapiens [10] = species: Homo sapiens; experiment: Selectivity ratio of EC50 for human beta2-adrenergic receptor to EC50 for human beta3-adrenergic receptor

Beta-1 adrenergic receptor, sequence (P08588 whole entry): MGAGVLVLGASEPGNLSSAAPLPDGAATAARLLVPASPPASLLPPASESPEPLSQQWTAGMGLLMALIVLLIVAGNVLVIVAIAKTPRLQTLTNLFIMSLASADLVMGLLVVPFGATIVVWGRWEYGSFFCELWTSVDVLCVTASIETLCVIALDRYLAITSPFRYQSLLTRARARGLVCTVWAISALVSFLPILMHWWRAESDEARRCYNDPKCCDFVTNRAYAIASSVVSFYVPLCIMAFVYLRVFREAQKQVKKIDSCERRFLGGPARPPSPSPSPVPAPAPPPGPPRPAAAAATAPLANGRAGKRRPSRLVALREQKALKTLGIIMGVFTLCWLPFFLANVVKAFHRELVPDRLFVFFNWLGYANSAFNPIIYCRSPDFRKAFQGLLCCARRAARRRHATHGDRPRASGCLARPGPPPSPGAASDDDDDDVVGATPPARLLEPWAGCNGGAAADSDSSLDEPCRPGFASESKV
Beta-2 adrenergic receptor, sequence (P07550 whole entry, looked up): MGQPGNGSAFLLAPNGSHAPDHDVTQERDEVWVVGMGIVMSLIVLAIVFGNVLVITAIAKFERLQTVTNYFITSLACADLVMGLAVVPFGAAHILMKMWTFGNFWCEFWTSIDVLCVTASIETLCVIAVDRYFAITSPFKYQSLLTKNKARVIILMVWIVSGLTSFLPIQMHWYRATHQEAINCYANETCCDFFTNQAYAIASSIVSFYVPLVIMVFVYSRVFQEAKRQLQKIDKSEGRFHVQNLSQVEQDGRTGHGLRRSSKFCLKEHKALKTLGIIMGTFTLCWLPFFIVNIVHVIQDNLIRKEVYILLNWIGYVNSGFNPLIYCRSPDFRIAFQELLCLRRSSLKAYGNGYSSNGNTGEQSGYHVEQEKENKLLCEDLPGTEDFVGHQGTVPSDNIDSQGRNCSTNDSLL

For `Cc1n[nH]c2cc(OCCNC[C@H](O)c3cccc(NS(C)(=O)=O)c3)ccc12`, the EC50 [1] was greater than 10 µM, the Intrinsic activity [2] was 71% and the Intrinsic activity [3] was 4%. The Activity (Rattus norvegicus [4]) was 8.8%, the EC50 [5] was 0.219 µM and the EC50 [6] was greater than 10 µM. The Activity (Rattus norvegicus [7]) was 7.9%, the Ratio EC50 (Homo sapiens [8]) was greater than 476 and the Ratio EC50 (Homo sapiens [9]) was 10. The Ratio EC50 (Homo sapiens [10]) was greater than 476.
